Experimental data published in ChEMBL document CHEMBL1157556, “Synthesis and biological screening of a combinatorial library of beta-chlorovinyl chalcones as anticancer, anti-inflammatory and antimicrobial agents” (Bioorg Med Chem, 2010).
Values after ≈ are worked out from the molar mass of the structure shown. One block for each compound: values may come before it.

Legend:
[1] = system: THP-1; test: Cytotoxicity against human THP1 cells assessed as CCK8 release at 10 uM after 24 hrs by ELISA; assay type: cell-based; details: thp-1, 24 h
Summary of the method: (§1)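 Same THP-1 cytokine-assay cells, with compounds in 0.5% DMSO and LPS stimulation, were scored in parallel for cytotoxicity by CCK-8.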

[2] = system: PANC-1; test: Anticancer activity against human PANC1 cells at 10 uM after 48 hrs by propidium iodide fluorescence assay; assay type: functional
Summary of the method: (§2)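 Propidium iodide DNA-fluorescence assay. Seeding 3000–7500 cells/well, 24 h recovery at 37 °C in 5% CO₂. Compounds in 0.1% DMSO added to triplicate wells at 10 µM. Flavopiridol 700 nM and gemcitabine 500 nM as reference inhibitors. Plates frozen at −80 °C for 24 h, thawed to room temperature, fluorescence read at excitation 530 nm and emission 620 nm. Percent cytotoxicity calculated.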

[3] = system: Staphylococcus aureus; test: Antibacterial activity against Staphylococcus aureus MTCC 96 at 50 ug/ml after 24 hrs agar diffusion method; assay type: functional; details: MTCC 96, 24 h, read-out: IZ
Summary of the method: (§3)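 Agar well diffusion on Mueller Hinton agar seeded with 0.1 mL of a 10⁵ cfu/mL suspension in 0.85% saline. Compounds dissolved in DMSO, final concentrations 25–250 µg/mL, 0.1 mL loaded per 6 mm well. DMSO (1%) control; tetracycline (10 µg/mL) reference. Duplicate plates incubated 24 h at 37 °C. Inhibition zone read in mm. MIC taken as lowest concentration giving complete growth inhibition.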

[4] = system: THP-1; test: Antiinflammatory activity in human THP1 cells assessed as inhibition of LPS-induced IL6 release at 10 uM after 24 hrs by ELISA; assay type: functional; details: THP-1, 24 h
Summary of the method: (§4)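 THP-1 cells grown in RPMI 1640 with 10% FBS, penicillin and streptomycin, then PMA-differentiated. Compounds in 0.5% DMSO preincubated 30 min at 37 °C before LPS (E. coli 0127:B8) stimulation. TNF-α and IL-6 release measured by kit per the manufacturer (BD Biosciences). Percent inhibition calculated relative to control. Dexamethasone 1 µM as reference.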

[5] = system: Escherichia coli; test: Antibacterial activity against Escherichia coli MTCC 1650 at 50 ug/ml after 24 hrs agar diffusion method; assay type: functional; details: MTCC 1650, 24 h, read-out: IZ; summary of the method: as §3
[6] = system: Proteus vulgaris; test: Antibacterial activity against Proteus vulgaris MTCC 1771 at 50 ug/ml after 24 hrs agar diffusion method; assay type: functional; details: MTCC 1771, 24 h, read-out: IZ; summary of the method: as §3
[7] = system: Calu-1; test: Anticancer activity against human Calu1 cells at 10 uM after 48 hrs by propidium iodide fluorescence assay; assay type: functional; summary of the method: as §2
[8] = system: Candida albicans; test: Antifungal activity against Candida albicans MTCC 227 at 100 ug/ml after 48 hrs agar diffusion method; assay type: functional; details: MTCC 227, 48 h, read-out: IZ
Summary of the method: (§5)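 Fungal spore suspensions in sterile distilled water adjusted to 10⁶ cfu/mL; 0.1 mL spread on Sabouraud dextrose agar. Wells of 6 mm filled with 0.1 mL compound dilution in DMSO. DMSO (1%) control; nystatin (30 µg/mL) reference. Duplicate plates incubated at 28 °C for 48 h. Activity read as inhibition zone diameter in mm.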

[9] = system: Bacillus subtilis; test: Antibacterial activity against Bacillus subtilis MTCC 1789 at 50 ug/ml after 24 hrs agar diffusion method; assay type: functional; details: MTCC 1789, 24 h, read-out: IZ; summary of the method: as §3
[10] = system: Bacillus subtilis; test: Antibacterial activity against Bacillus subtilis MTCC 1789 after 24 hrs; assay type: functional; details: MTCC 1789, 24 h; summary of the method: as §3
[11] = system: Penicillium chrysogenum; test: Antifungal activity against Penicillium chrysogenum MTCC 1996 at 100 ug/ml after 48 hrs agar diffusion method; assay type: functional; details: MTCC 1996, 48 h, read-out: IZ; summary of the method: as §5
[12] = system: Klebsiella pneumoniae; test: Antibacterial activity against Klebsiella pneumoniae NCIM 2957 after 24 hrs; assay type: functional; details: NCIM 2957, 24 h; summary of the method: as §3
[13] = system: Staphylococcus aureus; test: Antibacterial activity against Staphylococcus aureus MTCC 96 after 24 hrs; assay type: functional; details: MTCC 96, 24 h; summary of the method: as §3
[14] = system: NCI-H460; test: Anticancer activity against human H460 cells at 10 uM after 48 hrs by propidium iodide fluorescence assay; assay type: functional; summary of the method: as §2
[15] = system: ACHN; test: Anticancer activity against human ACHN cells at 10 uM after 48 hrs by propidium iodide fluorescence assay; assay type: functional; summary of the method: as §2
[16] = system: Klebsiella pneumoniae; test: Antibacterial activity against Klebsiella pneumoniae NCIM 2957 at 50 ug/ml after 24 hrs agar diffusion method; assay type: functional; details: NCIM 2957, 24 h, read-out: IZ; summary of the method: as §3
[17] = system: Trichoderma viride; test: Antifungal activity against Trichoderma viride MTCC 167 at 100 ug/ml after 48 hrs agar diffusion method; assay type: functional; details: MTCC 167, 48 h, read-out: IZ; summary of the method: as §5
[18] = system: THP-1; test: Antiinflammatory activity in human THP1 cells assessed as inhibition of LPS-induced TNFalpha release at 10 uM after 24 hrs by ELISA; assay type: functional; details: THP-1, 24 h; summary of the method: as §4
[19] = system: Escherichia coli; test: Antibacterial activity against Escherichia coli MTCC 1650 after 24 hrs; assay type: functional; details: MTCC 1650, 24 h; summary of the method: as §3
[20] = system: Proteus vulgaris; test: Antibacterial activity against Proteus vulgaris MTCC 1771 after 24 hrs; assay type: functional; details: MTCC 1771, 24 h; summary of the method: as §3
[21] = system: Aspergillus flavus; test: Antifungal activity against Aspergillus flavus MTCC 2501 at 100 ug/ml after 48 hrs agar diffusion method; assay type: functional; details: MTCC 2501, 48 h, read-out: IZ; summary of the method: as §5
[22] = system: Aspergillus niger; test: Antifungal activity against Aspergillus niger MTCC 1781 at 100 ug/ml after 48 hrs agar diffusion method; assay type: functional; details: MTCC 1781, 48 h, read-out: IZ; summary of the method: as §5
[23] = system: HCT-116; test: Anticancer activity against human HCT116 cells at 10 uM after 48 hrs by propidium iodide fluorescence assay; assay type: functional; summary of the method: as §2
[24] = system: Calu-1; test: Anticancer activity against human Calu1 cells at 500 nM after 48 hrs by propidium iodide fluorescence assay; assay type: functional; summary of the method: as §2
[25] = system: PANC-1; test: Anticancer activity against human PANC1 cells at 500 nM after 48 hrs by propidium iodide fluorescence assay; assay type: functional; summary of the method: as §2
[26] = system: ACHN; test: Anticancer activity against human ACHN cells at 500 nM after 48 hrs by propidium iodide fluorescence assay; assay type: functional; summary of the method: as §2
[27] = system: NCI-H460; test: Anticancer activity against human H460 cells at 500 nM after 48 hrs by propidium iodide fluorescence assay; assay type: functional; summary of the method: as §2
[28] = system: HCT-116; test: Anticancer activity against human HCT116 cells at 500 nM after 48 hrs by propidium iodide fluorescence assay; assay type: functional; summary of the method: as §2
[29] = system: THP-1; test: Cytotoxicity against human THP1 cells assessed as CCK8 release at 1 uM after 24 hrs by ELISA; assay type: cell-based; details: thp-1, 24 h; summary of the method: as §1
[30] = system: THP-1; test: Antiinflammatory activity in human THP1 cells assessed as inhibition of LPS-induced TNFalpha release at 1 uM after 24 hrs by ELISA; assay type: functional; details: THP-1, 24 h; summary of the method: as §4
[31] = system: THP-1; test: Antiinflammatory activity in human THP1 cells assessed as inhibition of LPS-induced IL6 release at 1 uM after 24 hrs by ELISA; assay type: functional; details: THP-1, 24 h; summary of the method: as §4
[32] = system: ACHN; test: Anticancer activity against human ACHN cells at 700 nM after 48 hrs by propidium iodide fluorescence assay; assay type: functional; summary of the method: as §2
[33] = system: Calu-1; test: Anticancer activity against human Calu1 cells at 700 nM after 48 hrs by propidium iodide fluorescence assay; assay type: functional; summary of the method: as §2
[34] = system: NCI-H460; test: Anticancer activity against human H460 cells at 700 nM after 48 hrs by propidium iodide fluorescence assay; assay type: functional; summary of the method: as §2
[35] = system: HCT-116; test: Anticancer activity against human HCT116 cells at 700 nM after 48 hrs by propidium iodide fluorescence assay; assay type: functional; summary of the method: as §2
[36] = system: PANC-1; test: Anticancer activity against human PANC1 cells at 700 nM after 48 hrs by propidium iodide fluorescence assay; assay type: functional; summary of the method: as §2

MIC [10]: 50 µg/mL (≈ 138 µM)
MIC [12]: 50 µg/mL (≈ 138 µM)
MIC [13]: 50 µg/mL (≈ 138 µM)
MIC [19]: 50 µg/mL (≈ 138 µM)
MIC [20]: 50 µg/mL (≈ 138 µM)
SMILES: COc1ccc(C(=O)/C=C/C=C(\Cl)c2cccc(Cl)c2)c(OC)c1
Activity [1]: 0%
Activity [2]: 32%
zone of inhibition at 50 µg/mL [3]: 16 mm
inhibition at 10 µM [4]: 7%
zone of inhibition at 50 µg/mL [5]: 12 mm
zone of inhibition at 50 µg/mL [6]: 13 mm
Activity [7]: 40%
zone of inhibition at 100 µg/mL [8]: 10 mm
zone of inhibition at 50 µg/mL [9]: 18 mm
zone of inhibition at 100 µg/mL [11]: 10 mm
Activity [14]: 31%
Activity [15]: 32%
zone of inhibition at 50 µg/mL [16]: 16 mm
zone of inhibition at 100 µg/mL [17]: 13 mm
inhibition at 10 µM [18]: 0%
zone of inhibition at 100 µg/mL [21]: 15 mm
zone of inhibition at 100 µg/mL [22]: 14 mm
Activity [23]: 37%

SMILES: Nc1ccn([C@@H]2O[C@H](CO)[C@@H](O)C2(F)F)c(=O)n1 [GEMCITABINE]
Activity [24]: 70%
Activity [25]: 71%
Activity [26]: 70%
Activity [27]: 68%
Activity [28]: 76%

MIC [10]: 50 µg/mL (≈ 123 µM)
MIC [12]: 50 µg/mL (≈ 123 µM)
MIC [13]: 50 µg/mL (≈ 123 µM)
MIC [19]: 50 µg/mL (≈ 123 µM)
MIC [20]: 50 µg/mL (≈ 123 µM)
SMILES: COc1ccc(C(=O)/C=C/C=C(\Cl)c2ccc(Br)cc2)c(OC)c1
Activity [1]: 0%
Activity [2]: 33%
zone of inhibition at 50 µg/mL [3]: 12 mm
inhibition at 10 µM [4]: 36%
zone of inhibition at 50 µg/mL [5]: 13 mm
zone of inhibition at 50 µg/mL [6]: 10 mm
Activity [7]: 27%
zone of inhibition at 100 µg/mL [8]: 12 mm
zone of inhibition at 50 µg/mL [9]: 16 mm
zone of inhibition at 100 µg/mL [11]: 16 mm
Activity [14]: 16%
Activity [15]: 39%
zone of inhibition at 50 µg/mL [16]: 18 mm
zone of inhibition at 100 µg/mL [17]: 16 mm
inhibition at 10 µM [18]: 0%
zone of inhibition at 100 µg/mL [21]: 18 mm
zone of inhibition at 100 µg/mL [22]: 12 mm
Activity [23]: 22%

SMILES: C[C@@H]1C[C@H]2[C@@H]3CCC4=CC(=O)C=C[C@]4(C)[C@@]3(F)[C@@H](O)C[C@]2(C)[C@@]1(O)C(=O)CO [DEXAMETHASONE]
Activity [29]: 0%
inhibition at 1 µM [30]: 73%
inhibition at 1 µM [31]: 84%

SMILES: CN1CC[C@H](c2c(O)cc(O)c3c(=O)cc(-c4ccccc4Cl)oc23)[C@H](O)C1 [ALVOCIDIB]
Activity [32]: 68%
Activity [33]: 68%
Activity [34]: 84%
Activity [35]: 71%
Activity [36]: 75%
